This is an account of results in ChEMBL document CHEMBL3994589, “Total Synthesis and in Vitro Anti-Tumor-Promoting Activities of Racemic Acetophenone Monomers from Acronychia trifoliolata” (J Nat Prod, 2016).

For data set [1], the system named is human gammaherpesvirus 4. The data set can be described thus: Inhibition of TPA-induced EBV-early antigen activation in human Raji cells assessed as reduction in EBV-EA positive cells at 10 molar ratio per TPA after 48 hrs by indirect immunofluorescence method relative to TPA; values are per cent of control.
Data set [2] concerns human gammaherpesvirus 4. The data set can be described thus: Inhibition of TPA-induced EBV-early antigen activation in human Raji cells assessed as reduction in EBV-EA positive cells at 500 molar ratio per TPA after 48 hrs by indirect immunofluorescence method relative to TPA; values are per cent of control.
Data set [3] in a line: Cytotoxicity against human Raji cells assessed as cell viability at 1000 molar ratio per TPA after 48 hrs by trypan blue staining based method. As to conditions: read-out: Activity. The gist of the method:
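Raji cells exposed to test compounds at 1000 mol ratio to TPA (TPA 32 pmol/mL) in the EBV-EA activation assay; viability of treated cells scored by trypan blue staining and reported as percentage.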

Data set [4] in a line: Inhibition of TPA-induced EBV-early antigen activation in human Raji cells after 48 hrs by indirect immunofluorescence method. Type of data set: cell-based, human gammaherpesvirus 4. The gist of the method:
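EBV-EA activation induced in Raji cells by 32 pmol/mL TPA, with compounds tested over molar ratios relative to TPA. IC50 is the compound concentration inhibiting 50% of the positive control activated with 32 nM TPA.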

The test system of data set [5] is human gammaherpesvirus 4. The data set is described as follows: Inhibition of TPA-induced EBV-early antigen activation in human Raji cells assessed as reduction in EBV-EA positive cells at 100 molar ratio per TPA after 48 hrs by indirect immunofluorescence method relative to TPA; values are per cent of control.
Data set [6] relates to human gammaherpesvirus 4. The data set is described as follows: Inhibition of TPA-induced EBV-early antigen activation in human Raji cells assessed as reduction in EBV-EA positive cells at 1000 molar ratio per TPA after 48 hrs by indirect immunofluorescence method relative to TPA; values are per cent of control.

Take `COc1c2c(c(CC=C(C)C)c(O)c1C(C)=O)OC(C(C)(C)O)C2` (racemic): the level, % of control is 93.3% in data set [1], 30.6% in data set [2], 74.3% in data set [5] and 0% in data set [6]. In addition, in data set [3], the viability at 48 h, 1000 molar ratio per TPA is 60%. The same molecule showed a concentration for half-maximal inhibition (IC50) in data set [4] of 7.7 µM.

As for `COc1c(CC=C(C)C)c2c(c(O)c1C(C)=O)CC(C(C)(C)O)O2` (racemic), the level, % of control is 94.9% in data set [1], 32% in data set [2], 75.5% in data set [5] and 0% in data set [6]. Further, the viability at 48 h, 1000 molar ratio per TPA in data set [3] was found to be 60%. Further, it took 8 µM to reach half-maximal inhibition in data set [4] (IC50).

In the case of `COc1c2c(c(CC=C(C)C)c(O)c1C(C)=O)OC(C)(C)C(O)C2` (racemic), the level, % of control came out at 92.4% in data set [1], 26.5% in data set [2], 65.5% in data set [5] and 0% in data set [6]. Further, the viability at 48 h, 1000 molar ratio per TPA in data set [3] is 60%. In data set [4], this molecule had a concentration for half-maximal inhibition (IC50) of 7.3 µM.

On to `COc1cc(/C=C/C(=O)CC(=O)/C=C/c2ccc(O)c(OC)c2)ccc1O` [CURCUMIN], for which the level, % of control in data set [1] was 100%; in data set [2] it was 21.1%; in data set [5], 80.1%; in data set [6], 0%. Moreover, 12.1 µM corresponded to half-maximal inhibition in data set [4] (IC50).

In the case of `COc1c2c(cc(O)c1C(C)=O)OC(O)C2` (racemic), the level, % of control in data set [1] is 100%; in data set [2] it was 53.3%; in data set [5], 77.9%; in data set [6], 10.8%. Moreover, the viability at 48 h, 1000 molar ratio per TPA in data set [3] turned out to be 60%. Also, in data set [4], half-maximal inhibition (IC50) was put at 15.7 µM.

On to `COc1c(CC=C(C)C)c2c(c(OC(C)=O)c1C(C)=O)CC(C(C)(C)O)O2` (stereo not given), for which the level, % of control was determined as 100% in data set [1], 43.8% in data set [2], 71% in data set [5] and 7% in data set [6]. Besides, the viability at 48 h, 1000 molar ratio per TPA in data set [3] turned out to be 60%. This molecule registered an IC50 in data set [4] of 15 µM.

Regarding `COc1c(CC=C(C)C)c(O)c2c(c1C(C)=O)OC(C)(C)C(O)C2` (racemic), the level, % of control amounted to 96.6% in data set [1], 27.1% in data set [2], 68.2% in data set [5] and 1.5% in data set [6]. In data set [3], the viability at 48 h, 1000 molar ratio per TPA was determined as 60%. In addition, the half-maximal inhibitory concentration (IC50) in data set [4] came to 8.4 µM.

For the molecule `COc1c(CC=C(C)C)c2c(c(O)c1C(C)=O)CC(O)C(C)(C)O2` (racemic), the level, % of control in data set [1] was found to be 96.9%; in data set [2], 29.1%; in data set [5], 72.5%; in data set [6], 3%. Moreover, the viability at 48 h, 1000 molar ratio per TPA in data set [3] worked out at 60%. Further, in data set [4], half-maximal inhibition (IC50) required 8.9 µM.

On to `COc1c2c(c(CC=C(C)C)c(OC(C)=O)c1C(C)=O)OC(C(C)(C)O)C2` (stereo not given), for which the level, % of control in data set [1] is 97.8%; in data set [2], 33.9%; in data set [5], 78.6%; in data set [6], 5.3%. Besides, the viability at 48 h, 1000 molar ratio per TPA in data set [3] was found to be 60%. Moreover, in data set [4], half-maximal inhibition (IC50) was put at 9.6 µM.

For `COc1c(CCC(C)C)c2c(c(O)c1C(C)=O)CC(O)C(C)(C)O2` (stereo not given), the level, % of control turned out to be 97.8% in data set [1], 36.6% in data set [2], 78.8% in data set [5] and 0% in data set [6]. The viability at 48 h, 1000 molar ratio per TPA in data set [3] is 60%. Besides, the half-inhibitory concentration (IC50) in data set [4] amounted to 8.1 µM.

In the case of `COc1c2c(c(CCC(C)C)c(O)c1C(C)=O)OC(C)(C)C(O)C2` (racemic), the level, % of control is 97.7% in data set [1], 31.5% in data set [2], 76% in data set [5] and 4.9% in data set [6]. Further, in data set [3], the viability at 48 h, 1000 molar ratio per TPA is 60%. The half-maximal inhibitory concentration (IC50) in data set [4] came out at 9.3 µM.

Broadly, the IC50 is the concentration that gives 50% inhibition. High values mean weaker potency, low ones greater potency.
